Measurements as given in ChEMBL document CHEMBL1800046, “Design, synthesis, and X-ray crystallographic studies of α-aryl substituted fosmidomycin analogues as inhibitors of Mycobacterium tuberculosis 1-deoxy-D-xylulose 5-phosphate reductoisomerase” (J Med Chem, 2011).

Columns and labels:
[1] = Inhibition of Mycobacterium tuberculosis DXR-catalyzed NADPH-dependent rearrangement and reduction of DXP to form MEP measured every 5 secs for 500 secs by spectrophotometric analysis
[2] = test system: Mycobacterium tuberculosis; test: Antibacterial activity against Mycobacterium tuberculosis H37Rv ATCC 27294 after 14 days by microplate alamar blue assay; assay type: functional; settings: H37Rv ATCC 27294, 336 h
How it was run: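 Resazurin (Alamar blue) dye readout in 96-well format. Serially diluted compound added to a log-phase culture of M. tuberculosis H37Rv (ATCC 27294). MIC recorded in µg/ml.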

[3] = test system: Mycobacterium tuberculosis; test: Inhibition of Mycobacterium tuberculosis DXR-catalyzed NADPH-dependent rearrangement and reduction of DXP to form MEP at 100 uM measured every 5 secs for 500 secs by spectrophotometric analysis
How it was run: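 Screened with inhibitor at 100 µM. Started by adding DXP, at 22 °C. A340 for NADPH read every 5 s over 500 s. Initial velocity from the linear slope, compared with the uninhibited reaction.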

| Structure (SMILES) | IC50 [1] [µM] | MIC [2] [µg/mL] | inhibition [3] [%] |
| --- | --- | --- | --- |
| CCOP(=O)(OCC)C(CCN(O)C=O)c1ccc(Cl)c(Cl)c1 (racemic) | > 100 |  |  |
| CCOP(=O)(OCC)C(CCN(O)C(C)=O)c1ccc(Cl)c(Cl)c1 (racemic) | > 100 |  |  |
| CCOP(=O)(O)C(CCN(O)C=O)c1ccc(Cl)c(Cl)c1 (racemic) | 38 |  |  |
| CCOP(=O)(O)C(CCN(O)C(C)=O)c1ccc(Cl)c(Cl)c1 (racemic) | 22 |  |  |
| O=CN(O)CCC(c1ccccc1Br)P(=O)(O)O (racemic) | 5.6 | > 32 | 93 |
| CC(=O)N(O)CCC(c1ccccc1Br)P(=O)(O)O (racemic) | 210 | > 32 | 38 |
| CC(=O)N(O)CCC(c1ccccc1C#N)P(=O)(O)O (racemic) |  | > 32 | 30 |
| CC(=O)N(O)CCC(c1ccccc1-c1cccnc1)P(=O)(O)O (racemic) |  | > 32 | 20 |
| CCOP(=O)(O)C(CCNC(C)=O)c1ccccc1-c1cccnc1 (racemic) |  | > 32 | 20 |
| CC(=O)N(O)CCC(c1ccccc1-c1cccs1)P(=O)(O)O (racemic) |  | > 32 | 30 |
| CC(=O)N(O)CCC(c1ccccc1CO)P(=O)(O)O (racemic) | 465 | > 32 | 36 |
| CC(=O)N(O)CCC(c1ccccc1C)P(=O)(O)O (racemic) | 205 | > 32 | 55 |
| COCc1ccccc1C(CCN(O)C(C)=O)P(=O)(O)O (racemic) |  | > 32 | 30 |
| CC(=O)N(O)CCC(c1ccccc1CCO)P(=O)(O)O (racemic) | 150 | > 32 | 35 |
| CC(=O)N(O)CCC1c2ccccc2COP1(=O)O (racemic) |  | > 32 | 12 |
| CC(=O)N(O)CCC(c1ccccc1)P(=O)(O)O (racemic) | 7.4 | > 32 | 92 |
| O=CN(O)CCCP(=O)(O)O [FOSMIDOMYCIN] | 0.08 |  |  |
| CC(=O)N(O)CCCP(=O)(O)O [FR-900098] | 0.16 |  |  |
